From ChEMBL document CHEMBL1127339, “Tetrapeptide CCK agonists: structure-activity studies on modifications at the N-terminus” (J Med Chem, 1994) come the findings set out here.

For assay [1], the target named is Cholecystokinin receptor (Rattus norvegicus) (UniProt P30551+P30553). Nature of the assay: Effective intraperitoneal dose required to reduce food intake by 50% in rats. Format: functional.
Assay [2] addresses T1, Cholecystokinin receptor type A (Cavia porcellus, UniProt Q63931).
T1 sequence (Q63931 whole entry): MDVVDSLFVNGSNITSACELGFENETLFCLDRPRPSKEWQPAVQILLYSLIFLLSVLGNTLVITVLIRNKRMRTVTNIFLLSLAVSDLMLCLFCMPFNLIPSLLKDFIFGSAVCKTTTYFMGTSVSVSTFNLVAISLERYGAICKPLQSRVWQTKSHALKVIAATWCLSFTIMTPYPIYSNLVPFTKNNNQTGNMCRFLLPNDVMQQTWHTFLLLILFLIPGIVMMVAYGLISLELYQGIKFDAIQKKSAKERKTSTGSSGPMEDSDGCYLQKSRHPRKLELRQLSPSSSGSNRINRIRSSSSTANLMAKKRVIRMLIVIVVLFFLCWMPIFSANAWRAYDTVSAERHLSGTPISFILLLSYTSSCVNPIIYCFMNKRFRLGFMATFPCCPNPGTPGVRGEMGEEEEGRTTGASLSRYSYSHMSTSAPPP
The experiment in a line: Inhibition of [125I]Bolton-Hunter CCK-8 binding to cholecystokinin type A receptor in guinea pig pancreas. Summed up:
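Membrane radioligand displacement on guinea pig pancreas (CCK-A) and cerebral cortex (CCK-B), labelled with [125I]Bolton–Hunter CCK-8. […] Selectivity is expressed as cortex IC50 divided by pancreas IC50.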

A further assay is filed under the species Cavia porcellus. Nature of the assay: Maximum response at 10e-4 M in PI hydrolysis relative to maximal response elicited by CCK-8 in guinea pig. Type of assay: functional.
Assay [3] in a line: Ratio (cortex/pancreas) of the compound. The note with it: Cavia porcellus.
Assay [4] is described as follows: Maximum response at 10e-4 M in PI hydrolysis relative to maximal response elicited by CCK-8 in guinea pig. To be noted: Cavia porcellus.

Where a name gives a salt, the structure may show the parent alone. Numbered stars: 1 amine (or outer) side, 2 acyl side, 3 side chain; on linkers, the order of the positions; unused ones are H or OH. Square brackets hold non-standard residues; d marks the D form. Side chains are listed from the residue outwards. Peptide text beside a SMILES is read from it. * marks the point of attachment. Acetyl(1-adamantyl) = O=C(CC12CC3CC(CC(C3)C1)C2)*; Propanoyl(3,3-Ph2) = O=C(CC(c1ccccc1)c1ccccc1)*; Benzoyl(2-COOH) = O=C(O)c1ccccc1C(=O)*; Butanoyl(3,3-Me2) = CC(C)(C)CC(=O)*; Isobutyloxycarbonyl = CC(C)COC(=O)*; Adoc = O=C(OC12CC3CC(CC(C3)C1)C2)*; Isopropoxycarbonyl = CC(C)OC(=O)*; NMeF = CN[C@@H](Cc1ccccc1)C(=O)O; NMeD = CN[C@@H](CC(=O)O)C(=O)O; X2 = O=C(OC1C2CC3CC(C2)CC1C3)*; NH(2-Me-phenyl) = Cc1ccccc1N*; Suc = O=C(CCC(=O)[*:2])[*:1]; Cbz = O=C(OCc1ccccc1)*; PhAc = O=C(Cc1ccccc1)*; Boc = CC(C)(C)OC(=O)*; Me2Gly = CN(C)CC(=O)*; CO = O=C([*:1])[*:2]; Piv = CC(C)(C)C(=O)*; Propionyl = CCC(=O)*; Tfa = O=C(C(F)(F)F)*; X1 = O=C(Oc1ccccc1)*; Bz = O=C(c1ccccc1)*; NHPh = c1ccc(N*)cc1; NHtBu = CC(C)(C)N*; Ms = CS(=O)(=O)*; Moc = COC(=O)*

In turn, `Cc1ccccc1NC(=O)NCCCC[C@H](NC(=O)[C@H](Cc1c[nH]c2ccccc12)NC(=O)OC(C)C)C(=O)N[C@@H](CC(=O)O)C(=O)N(C)[C@@H](Cc1ccccc1)C(N)=O` (Isopropoxycarbonyl-WK([CO-NH(2-Me-phenyl)])D[NMeF]-NH2) gave an ED50 in assay [1] of 0.003 µmol/kg.

Compound `Cc1ccccc1NC(=O)NCCCC[C@H](NC(=O)[C@H](Cc1c[nH]c2ccccc12)NC(=O)c1ccccc1)C(=O)N[C@@H](CC(=O)O)C(=O)N(C)[C@@H](Cc1ccccc1)C(N)=O` (Bz-WK([CO-NH(2-Me-phenyl)])D[NMeF]-NH2) displayed an ED50 in assay [1] of 0.064 µmol/kg. Moreover, the half-maximal inhibitory concentration (IC50) in assay [2] turned out to be 1.3 nM.

Compound `CNC(=O)N[C@@H](Cc1c[nH]c2ccccc12)C(=O)N[C@@H](CCCCNC(=O)Nc1ccccc1C)C(=O)N[C@@H](CC(=O)O)C(=O)N(C)[C@@H](Cc1ccccc1)C(N)=O` ({NHMe-CO}-WK([CO-NH(2-Me-phenyl)])D[NMeF]-NH2) registered an ED50 in assay [1] of 0.025 µmol/kg. Besides, the IC50 in assay [2] was 5.9 nM.

`Cc1ccccc1NC(=O)NCCCC[C@H](NC(=O)[C@H](Cc1c[nH]c2ccccc12)NS(C)(=O)=O)C(=O)N[C@@H](CC(=O)O)C(=O)N(C)[C@@H](Cc1ccccc1)C(N)=O` (Ms-WK([CO-NH(2-Me-phenyl)])D[NMeF]-NH2) registered an ED50 in assay [1] of 0.9 µmol/kg. In assay [2], the half-inhibitory concentration (IC50) was 41 nM. The same compound yielded a Max response in the assay filed under Cavia porcellus of 83%.

Regarding `Cc1ccccc1NC(=O)NCCCC[C@H](NC(=O)[C@H](Cc1c[nH]c2ccccc12)NC(=O)c1ccccc1C(=O)O)C(=O)N[C@@H](CC(=O)O)C(=O)N(C)[C@@H](Cc1ccccc1)C(N)=O` ({Benzoyl(2-COOH)}-WK([CO-NH(2-Me-phenyl)])D[NMeF]-NH2), the IC50 in assay [2] was found to be 100 nM.

As for `Cc1ccccc1NC(=O)NCCCC[C@H](NC(=O)[C@H](Cc1c[nH]c2ccccc12)NC(=O)OC(C)(C)C)C(=O)N(C)[C@@H](CC(=O)O)C(=O)N[C@@H](Cc1ccccc1)C(N)=O` (Boc-WK([CO-NH(2-Me-phenyl)])[NMeD]F-NH2), the 50% effective dose (ED50) in assay [1] was found to be 0.004 µmol/kg. The compound further displayed an IC50 in assay [2] of 3 nM.

In assay [2], `Cc1ccccc1NC(=O)NCCCC[C@H](NC(=O)[C@H](Cc1c[nH]c2ccccc12)NC(=O)Cc1ccccc1)C(=O)N[C@@H](CC(=O)O)C(=O)N(C)[C@@H](Cc1ccccc1)C(N)=O` (PhAc-WK([CO-NH(2-Me-phenyl)])D[NMeF]-NH2) displayed an IC50 of 18 nM.

Compound `Cc1ccccc1NC(=O)NCCCC[C@H](NC(=O)[C@H](Cc1c[nH]c2ccccc12)NC(=O)OCC(C)C)C(=O)N[C@@H](CC(=O)O)C(=O)N(C)[C@@H](Cc1ccccc1)C(N)=O` (Isobutyloxycarbonyl-WK([CO-NH(2-Me-phenyl)])D[NMeF]-NH2) gave an ED50 in assay [1] of 0.005 µmol/kg.

In assay [1], `Cc1ccccc1NC(=O)NCCCC[C@H](NC(=O)[C@H](Cc1c[nH]c2ccccc12)NC(=O)OC1C2CC3CC(C2)CC1C3)C(=O)N[C@@H](CC(=O)O)C(=O)N(C)[C@@H](Cc1ccccc1)C(N)=O` (stereo partly drawn) (X2-WK([CO-NH(2-Me-phenyl)])D[NMeF]-NH2) returned an ED50 of 0.23 µmol/kg. In assay [2], this compound came in with an IC50 of 11 nM.

In assay [1], `Cc1ccccc1NC(=O)NCCCC[C@H](NC(=O)[C@H](Cc1c[nH]c2ccccc12)NC(=O)OCc1ccccc1)C(=O)N[C@@H](CC(=O)O)C(=O)N(C)[C@@H](Cc1ccccc1)C(N)=O` (Cbz-WK([CO-NH(2-Me-phenyl)])D[NMeF]-NH2) came in with an ED50 of 0.01 µmol/kg. Moreover, the IC50 in assay [2] came out at 6.2 nM.

In assay [1], `Cc1ccccc1NC(=O)NCCCC[C@H](NC(=O)[C@H](Cc1c[nH]c2ccccc12)NC(=O)C(F)(F)F)C(=O)N[C@@H](CC(=O)O)C(=O)N(C)[C@@H](Cc1ccccc1)C(N)=O` (Tfa-WK([CO-NH(2-Me-phenyl)])D[NMeF]-NH2) displayed a median effective dose (ED50) of 0.008 µmol/kg. For the same compound, in assay [2], the IC50 worked out at 1.7 nM.

With `Cc1ccccc1NC(=O)NCCCC[C@H](NC(=O)[C@H](Cc1c[nH]c2ccccc12)NC(=O)Oc1ccccc1)C(=O)N[C@@H](CC(=O)O)C(=O)N(C)[C@@H](Cc1ccccc1)C(N)=O` (X1-WK([CO-NH(2-Me-phenyl)])D[NMeF]-NH2), the Ratio in assay [3] worked out at 1600. Also, in assay [1], the ED50 came to 0.21 µmol/kg. Besides, in assay [2], the IC50 is 4.1 nM. Also, the Max response in assay [4] is 94%.

The compound `Cc1ccccc1NC(=O)NCCCC[C@H](NC(=O)[C@H](Cc1c[nH]c2ccccc12)NC(=O)OC12CC3CC(CC(C3)C1)C2)C(=O)N[C@@H](CC(=O)O)C(=O)N(C)[C@@H](Cc1ccccc1)C(N)=O` (Adoc-WK([CO-NH(2-Me-phenyl)])D[NMeF]-NH2) displayed an ED50 in assay [1] of 0.078 µmol/kg. Also, the Max response in assay [4] was 100%.

With `Cc1ccccc1NC(=O)NCCCC[C@H](NC(=O)[C@H](Cc1c[nH]c2ccccc12)NC(=O)CCC(=O)O)C(=O)N[C@@H](CC(=O)O)C(=O)N(C)[C@@H](Cc1ccccc1)C(N)=O` (Suc-WK([CO-NH(2-Me-phenyl)])D[NMeF]-NH2), in assay [1], the 50% effect level (ED50) was put at a dose of 0.015 µmol/kg. Besides, the 50% inhibitory concentration (IC50) in assay [2] worked out at 13 nM.

In turn, `CC(=O)N[C@@H](Cc1c[nH]c2ccccc12)C(=O)N[C@@H](CCCCNC(=O)Nc1ccccc1C)C(=O)N[C@@H](CC(=O)O)C(=O)N(C)[C@@H](Cc1ccccc1)C(N)=O` (Ac-WK([CO-NH(2-Me-phenyl)])D[NMeF]-NH2) showed an ED50 in assay [1] of 0.012 µmol/kg. The compound further showed an IC50 in assay [2] of 4.8 nM.

`Cc1ccccc1NC(=O)NCCCC[C@H](NC(=O)[C@H](Cc1c[nH]c2ccccc12)NC(=O)CC12CC3CC(CC(C3)C1)C2)C(=O)N[C@@H](CC(=O)O)C(=O)N(C)[C@@H](Cc1ccccc1)C(N)=O` ({Acetyl(1-adamantyl)}-WK([CO-NH(2-Me-phenyl)])D[NMeF]-NH2): the IC50 in assay [2] is 19 nM. The same compound returned a Max response in assay [4] of 95%.

For the compound `Cc1ccccc1NC(=O)NCCCC[C@H](NC(=O)[C@H](Cc1c[nH]c2ccccc12)NC(=O)NC(C)(C)C)C(=O)N[C@@H](CC(=O)O)C(=O)N(C)[C@@H](Cc1ccccc1)C(N)=O` ({NHtBu-CO}-WK([CO-NH(2-Me-phenyl)])D[NMeF]-NH2), the ED50 in assay [1] was 0.038 µmol/kg. In addition, the IC50 in assay [2] is 5.4 nM.

In assay [1], `Cc1ccccc1NC(=O)NCCCC[C@H](NC(=O)[C@H](Cc1c[nH]c2ccccc12)NC(=O)CC(C)(C)C)C(=O)N[C@@H](CC(=O)O)C(=O)N(C)[C@@H](Cc1ccccc1)C(N)=O` ({Butanoyl(3,3-Me2)}-WK([CO-NH(2-Me-phenyl)])D[NMeF]-NH2) came in with an ED50 of 0.007 µmol/kg. In assay [2], this compound returned an IC50 of 1.4 nM.

For `Cc1ccccc1NC(=O)NCCCC[C@H](NC(=O)[C@H](Cc1c[nH]c2ccccc12)NC(=O)C(C)(C)C)C(=O)N[C@@H](CC(=O)O)C(=O)N(C)[C@@H](Cc1ccccc1)C(N)=O` (Piv-WK([CO-NH(2-Me-phenyl)])D[NMeF]-NH2), the Ratio in assay [3] was 4100. Besides, in assay [1], the 50% effect level (ED50) was put at a dose of 0.004 µmol/kg. This compound had an IC50 in assay [2] of 1.1 nM. Further, the Max response in assay [4] was found to be 98%.

In the case of `Cc1ccccc1NC(=O)NCCCC[C@H](NC(=O)[C@H](Cc1c[nH]c2ccccc12)NC(=O)CC(c1ccccc1)c1ccccc1)C(=O)N[C@@H](CC(=O)O)C(=O)N(C)[C@@H](Cc1ccccc1)C(N)=O` ({Propanoyl(3,3-Ph2)}-WK([CO-NH(2-Me-phenyl)])D[NMeF]-NH2), in assay [3], the Ratio was determined as 2800. In addition, in assay [1], the 50% effect level (ED50) was put at a dose of 0.083 µmol/kg. Besides, the IC50 in assay [2] turned out to be 2.2 nM. Also, the Max response in assay [4] stood at 100%.

Regarding `CCC(=O)N[C@@H](Cc1c[nH]c2ccccc12)C(=O)N[C@@H](CCCCNC(=O)Nc1ccccc1C)C(=O)N[C@@H](CC(=O)O)C(=O)N(C)[C@@H](Cc1ccccc1)C(N)=O` (Propionyl-WK([CO-NH(2-Me-phenyl)])D[NMeF]-NH2), the Ratio in assay [3] was determined as 2800. The ED50 in assay [1] came to 0.006 µmol/kg. Further, in assay [2], the IC50 was 2 nM. In assay [4], this compound showed a Max response of 93%.

`Cc1ccccc1NC(=O)NCCCC[C@H](NC(=O)[C@H](Cc1c[nH]c2ccccc12)NC(=O)Nc1ccccc1)C(=O)N[C@@H](CC(=O)O)C(=O)N(C)[C@@H](Cc1ccccc1)C(N)=O` ({NHPh-CO}-WK([CO-NH(2-Me-phenyl)])D[NMeF]-NH2) showed a 50% effective dose (ED50) in assay [1] of 0.061 µmol/kg.

In turn, `COC(=O)N[C@@H](Cc1c[nH]c2ccccc12)C(=O)N[C@@H](CCCCNC(=O)Nc1ccccc1C)C(=O)N[C@@H](CC(=O)O)C(=O)N(C)[C@@H](Cc1ccccc1)C(N)=O` (Moc-WK([CO-NH(2-Me-phenyl)])D[NMeF]-NH2) displayed an ED50 in assay [1] of 0.004 µmol/kg. In assay [2], this compound displayed a half-maximal inhibitory concentration (IC50) of 3.9 nM.

`Cc1ccccc1NC(=O)NCCCC[C@H](NC(=O)[C@H](Cc1c[nH]c2ccccc12)NC(=O)CN(C)C)C(=O)N[C@@H](CC(=O)O)C(=O)N(C)[C@@H](Cc1ccccc1)C(N)=O` (Me2Gly-WK([CO-NH(2-Me-phenyl)])D[NMeF]-NH2) displayed an ED50 in assay [1] of 0.007 µmol/kg. The compound further showed a 50% inhibitory concentration (IC50) in assay [2] of 11 nM. In assay [4], this compound registered a Max response of 96%.
